High-throughput results from PubChem BioAssay.
This is a sample that favours compounds with a hit; in the whole collection about 1.6% have one here.
VIM-2 inhibitor: blocks Pseudomonas aeruginosa VIM-2 metallo-beta-lactamase; AID 1527; 290,000 compounds, 0.89% hits; inhibition, % at 5.6 µM; purified VIM-2, nitrocefin hydrolysis, epi-absorbance fluorescence;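 active = inhibition above the mean of all tested compounds plus 3 SD, cutoff set per screening run, cut at about 7.5% in these data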;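 also: red hydrolysis product quenches plate fluorescence so inhibitors raise well fluorescence; 0% = enzyme with DMSO and 100% = DMSO without enzyme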
FID counter: displaces DNA intercalator in HCV helicase counter-screen; 290,000 compounds, 0.17% hits; inhibition, % at 7.9 µM; DNA fluorescent intercalator displacement, fluorescence; AID 1845; in the data active = inhibition above about 37%;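 also: 0% = vehicle and 100% = reference compound; higher means more ethidium bromide displaced from hairpin DNA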
core dimer inh: HCV core protein dimerization inhibition. TR-FRET GST/Flag-core106 dimerization, 1536-well. inhibition, % at 5 µM. 300,000 compounds, 0.33% hits. AID 1899;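 active = inhibition above the mean of all tested compounds plus 3 SD, set per screening campaign, cut at about 45% in these data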
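System: GST/Flag-tagged HCV core106 proteins. Incubation: compound-protein-antibody incubation 4 h at 22.5 °C. Technique: HTRF with 340 nm excitation, 617/671 nm emission. Medium: KF-containing HEPES buffer, pH 7.45, DTT, CHAPS, BSA. Read-out: inhibition (%) from 671 over 617 nm ratio. Also added: Eu(K)-anti-GST 90 ng/mL plus XL665-anti-Flag 1 µg/mL.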
IMP-1 inh-1: blocks Pseudomonas aeruginosa IMP-1 metallo-beta-lactamase | 290,000 compounds, 0.45% hits | purified IMP-1, nitrocefin hydrolysis, epi-absorbance fluorescence | inhibition, % at 5.6 µM;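 active = inhibition above the mean plus 3 SD of all compounds in the same screening run, cut at about 4.5% in these data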;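 also: 0% = IMP-1 with DMSO and 100% = DMSO wells lacking enzyme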
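System: purified recombinant IMP-1 beta-lactamase. Medium: Zinc- and detergent-supplemented HEPES buffer, pH 7.1. Compound: one 5.6 µM dose […]. Schedule: 15 min preincubation plus 25 min reaction at 25 °C. Technique: Epi-absorbance fluorescence, 480 nm excitation, 530 nm emission.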
IMP-1 inh-2: blocks IMP-1 metallo-beta-lactamase in VIM-2 selectivity screen; shares compounds with VIM-2 inhibitor; purified IMP-1, nitrocefin hydrolysis, epi-absorbance fluorescence; inhibition, % at 5.6 µM; 1,300 tested, under 10 active; AID 1856; call rule not given here;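 also: 0% = enzyme with vehicle and 100% = vehicle without enzyme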
VIM-2 FRET ctr: inhibits VIM-2 in FRET assay to exclude epi-absorbance artifacts; 1,300 compounds, 23% hits; purified VIM-2, CCF2 FRET substrate hydrolysis; AID 1857; shares compounds with VIM-2 inhibitor; inhibition, % at 5.6 µM;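 active = inhibition above the mean of all tested compounds plus 3 SD, cut at about 19% in these data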;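 also: 0% = VIM-2 plus DMSO and 100% = no enzyme wells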
TEM-1 inh: selectivity counter-screen for VIM-2 inhibitors: E. coli TEM-1 inhibitors | shares compounds with VIM-2 inhibitor | Purified TEM-1, nitrocefin hydrolysis, epi-absorbance fluorescence | inhibition, % at 5.6 µM | 1,300 compounds, 3% hits | AID 1866;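 active = inhibition above that campaign's mean inhibition plus 3 SD, cut at about 0.46% in these data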;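 also: 0% = TEM-1 with DMSO and 100% = TEM-1 with 100 µM potassium clavulanate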
Target sequence (P62593 whole entry, looked up): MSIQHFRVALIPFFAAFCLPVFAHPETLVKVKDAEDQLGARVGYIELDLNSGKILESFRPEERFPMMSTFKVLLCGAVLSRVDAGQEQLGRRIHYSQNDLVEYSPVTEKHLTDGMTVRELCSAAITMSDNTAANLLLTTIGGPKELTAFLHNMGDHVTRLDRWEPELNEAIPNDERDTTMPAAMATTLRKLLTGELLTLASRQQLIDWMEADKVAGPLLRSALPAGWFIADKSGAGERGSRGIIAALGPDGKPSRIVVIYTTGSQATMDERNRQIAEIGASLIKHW
VIM-2 inh conf: confirmation of P. aeruginosa VIM-2 metallo-beta-lactamase inhibitors; 1,300 compounds, 96% hits; inhibition, % at 5.6 µM; purified VIM-2, nitrocefin hydrolysis, epi-absorbance; shares compounds with VIM-2 inhibitor;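 active = inhibition of the VIM-2 beta-lactamase enzyme above about 11% from the earlier first-round screen, limit read from the data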;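 also: 0% = VIM-2 with DMSO and 100% = buffer wells without enzyme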
Starred values were filed as active, the others as inactive; nt = not tested or not shown.

SMILES	VIM-2 inhibitor	FID counter	core dimer inh	IMP-1 inh-1	IMP-1 inh-2	VIM-2 FRET ctr	TEM-1 inh	VIM-2 inh conf
Cn1c(N)c(C(=O)COC(=O)c2cc(-c3ccco3)nc3ccccc23)c(=O)n(C)c1=O	14*	-12	nt	4	-2	-20	-5	37*
CC1=CCC(C(=O)O)(C(=O)N/N=C/c2cccs2)C(c2ccc(Cl)cc2)C1 (configuration not stated)	15*	-36	11	-1	-4	0	-5	4
CC(CCc1ccccc1)NC(=O)CN1CCc2ccccc2C1 (configuration not stated)	-2	-19	1	-1	nt	nt	nt	nt
CC(c1n[nH]c(=S)n1-c1ccc(Cl)cc1)N(C)C (configuration not stated)	3	-1	-6	-3	nt	nt	nt	nt
Cc1oc2c(C)c3oc(=O)c(CCC(=O)NCCCCCC(=O)O)c(C)c3cc2c1C	-1	-42	6	-3	nt	nt	nt	nt
CN(C)CCNS(=O)(=O)c1ccc(N2CCN(c3ccc(F)cc3)CC2)c([N+](=O)[O-])c1	15*	38*	-12	-3	-3	34*	-8	24*
CC(C)Sc1nc(SCC(=O)O)c2c3c(sc2n1)COC(C)(C)C3	24*	-36	8	0	-4	23*	-5	8.8*
COC(=O)c1cc(Nc2cc(C)nc3ncnn23)cc(C(=O)OC)c1	15*	-8	-2	-3	-5	3	-5	35*
COCCCNc1nc2cc(OC)c(OC)cc2c2nc(-c3ccccc3)nn12	2	-24	3	0	nt	nt	nt	nt
O=C(Nc1ccc(N2CCCCCC2)cc1)c1ccccc1Cl	-3	-9	-4	-3	nt	nt	nt	nt
COc1ccc(Cl)cc1-c1n[nH]c(=S)n1C	-2	0	2	-2	nt	nt	nt	nt
CCc1nnc2c(N(C)S(=O)(=O)c3ccc(C)cc3)nc3ccccc3n12	0	-19	8	-3	nt	nt	nt	nt
Cc1cc(C(=O)Nc2ccc3c(c2)CCC3)c2ccccc2n1	0	-16	11	-4	nt	nt	nt	nt
Cc1c(Cl)c(-c2n[nH]c(=S)n2-c2ccccc2)nn1C	19*	-17	-2	-5	-3	44*	-8	27*
COc1ccc(-c2c[n+]3c4n2CCCCC4=C(c2ccc(Br)cc2)C3)cc1	14*	-13	12	-4	-1	-5	2.5*	13*
CN1CCN(c2ccc(-c3ccc4ccccc4n3)cc2)CC1	68*	28	nt	-2	-2	3	-5	81*
CCOc1cc(N2CCOCC2)c(OCC)cc1NC(=O)c1ccc(-n2ccnc2)c([N+](=O)[O-])c1	68*	-34	-10	-4	-3	-7	-6	75*
Cc1ccc2oc(=O)c3cc(C(=O)NCCCN4C(C)CCCC4C)sc3c2c1 (configuration not stated)	12*	20	-1	1	-3	3	-10	17*
COc1ccc(C(=O)c2c[nH]cc2-c2ccccc2)cc1	-2	-8	-1	-1	nt	nt	nt	nt
C=CCn1c(-c2cccn(Cc3cccc(Cl)c3)c2=O)n[nH]c1=S	3	-17	4	0	nt	nt	nt	nt
CN1CCN(C(=O)CSc2ccc(C(F)(F)F)cc2[N+](=O)[O-])CC1	13*	8	-10	0	-3	-2	-6	38*
Cc1c(C(=O)N2CCN(c3ccc(F)cc3)CC2)sc2nc3n(c(=O)c12)CCC3	-2	-41	3	-3	nt	nt	nt	nt
CCN1CCN(C(=O)c2cc3nc(-c4ccccc4)cc(C(F)(F)F)n3n2)CC1	4	-1	-1	-1	nt	nt	nt	nt
COC/C=C/C1=CC2=CC(=O)C(C)(OC(=O)c3cccs3)C(=O)C2=CO1 (configuration not stated)	nt	nt	42	nt	nt	nt	nt	nt
CCCCN(CC)C(=O)c1cc2c(=O)n3cccc(C)c3nc2s1	12*	-23	1	-1	-2	-5	-4	19*
SMILES	VIM-2 inhibitor	FID counter	core dimer inh	IMP-1 inh-1	IMP-1 inh-2	VIM-2 FRET ctr	TEM-1 inh	VIM-2 inh conf
COc1cc(OC)c(OC)cc1/C=N/NC(=O)CC1C(=O)NN=C1C (configuration not stated)	37*	-4	-10	-1	-3	66*	-5	55*
Cc1cc(C)n(Cc2ccc(C(=O)N/N=C/c3ccc(-c4ccc([N+](=O)[O-])cc4)o3)o2)n1	42*	-39	7	-4	-1	1	13*	14*
Cc1c(OCC(=O)NCCCN2CCOCC2)ccc2c1oc(=O)c1ccccc12	26*	16	0	-2	-1	1	-4	38*
CCn1c2ccccc2c2cc(NC(=O)COC(=O)c3ccccc3F)ccc21	2	0	14	-3	nt	nt	nt	nt
COc1ccc2cc(C#N)c(SCC(=O)N3CCCC3)nc2c1	-3	-19	4	-1	nt	nt	nt	nt
O=[N+]([O-])c1cccc(-c2n[nH]c(=S)n2-c2ccccc2)c1	-1	-2	-1	-3	nt	nt	nt	nt
O=C(CSc1nc(C(F)(F)F)cc(=O)[nH]1)N1CCOCC1	nt	nt	2	nt	nt	nt	nt	nt
Cc1ccc([N+](=O)[O-])cc1NC(=S)NC(=O)c1c(Cl)cnn1C	0	5	nt	2	nt	nt	nt	nt
COc1cnc(-c2ccccn2)nc1Oc1ccc(F)cc1F	18*	-23	-4	-5	-5	-30	-4	29*
CCN(CC)CCOC(=O)c1cccc2c1-c1ccccc1C2O (configuration not stated)	25*	16	-3	0	-5	4	-9	43*
CC(=O)Nc1ccc(Oc2nc(C(F)(F)F)nc3ccccc23)cc1	21*	-13	6	-2	-3	0	-5	30*
Cc1cc(=O)n2c(-c3ccccc3C)n[nH]c2n1	0	2	-2	-1	nt	nt	nt	nt
Cc1nn(C)c(C)c1N1C(=O)c2cccc3c(Br)ccc(c23)C1=O	1	-29	2	1	nt	nt	nt	nt
O=C(CSc1nnc(NC(=O)c2cccc(F)c2)s1)NCc1ccco1	33*	-6	0	-2	-4	54*	-4	39*
CC(=O)c1cccc(NC(=O)/C(=C\c2ccco2)NC(=O)c2cccs2)c1	-8	-5	0	-2	nt	nt	nt	nt
CCN(CC)CCNC(=O)c1cc2c(=O)n(CC)c3ccccc3c2s1	14*	14	1	-4	-2	-1	-4	21*
Cn1cccc1CC(=O)N/N=C/c1ccc(Cl)c([N+](=O)[O-])c1	-1	-11	4	-4	nt	nt	nt	nt
Cc1cc(C)c2c(n1)sc1c(N3CCN(C)CC3)ncnc12	13*	-6	0	-1	-2	0	-4	21*
CC1=C(C#N)C(c2cn(-c3ccccc3)nc2-c2cccs2)C(C#N)=C(C)N1	-1	-3	2	0	nt	nt	nt	nt
O=C(Nc1ccc(-n2ccnc2P(=O)(O)c2ccccc2)cc1)c1ccccc1Cl	15*	-35	-3	-3	-4	29*	-5	21*
CCC1(CC)Cc2ccccc2-c2nc(NCCCO)[nH]c(=O)c21	-6	-24	-6	-4	nt	nt	nt	nt
